The values below come from PMC8553517 (ACS infectious diseases, 2021).

Series [1] deals with intracellular L. donovani. Put plainly: L. donovani-infected macrophage assay. It counts as cell-based, Leishmania donovani. The note with it: Leishmania donovani, Macrophage, read-out: IC50 against L. donovani.
A further series has as its system J774 macrophages. Put plainly: J774 macrophage toxicity assay. It counts as cell-based, mouse. The settings on record: for IC50: Mus musculus, J774, read-out: IC50 against J774 macrophages.
A further series deals with HepG2 cells. Put plainly: HepG2 toxicity assay. The settings on record: for IC50: Homo sapiens, HepG2, 72 h, read-out: IC50 against HepG2. It counts as cell-based.
Series [2] deals with recombinant L. donovani CYP51 (Leishmania donovani, UniProt A0A3S7WRS7). Put plainly: Fluorescence-based L. donovani CYP51 inhibition assay. It counts as biochemical.
The subject of another series is L. donovani CYP51. Put plainly: L. donovani CYP51 ligand binding spectra. On the set-up: species or system Leishmania donovani. The note with it: titration of CYP51; absorbance maximum 431 nm, minimum 412–413 nm. A digest of the protocol: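 Purified N-terminally truncated L. donovani CYP51 (CYP51-32c, His-tagged; purity by SDS-PAGE/anti-His Western blot, CO-difference spectra) at 0.5 µM, titrated in 30 mM potassium phosphate pH 7.4 with 0.1 mM EDTA and 20% glycerol. […], and sample-minus-reference difference spectra were recorded.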

The target in a further series is recombinant human CYP3A4 (Homo sapiens, UniProt P08684). Put plainly: Inhibition of recombinant human CYP3A4. It counts as in vitro ADME.
For series [3], the system named is L. donovani-infected female BALB/c mice. Put plainly: Murine visceral leishmaniasis model. The settings on record: for Reduction in liver parasitemia: three days after final dose. It counts as in vivo. In outline:
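Female BALB/c mice infected with L. donovani; groups of four. Dosing by oral gavage for 5 consecutive days, starting one week post-infection. Test compound was given at 75 or 37.5 mg/kg/day in 50% PEG400/50% water. Reference drug miltefosine was given at 10 mg/kg/day in water. The vehicle control group received PEG-400. Liver parasitemia was determined three days after the final dose, reported as percent reduction (mean ± S.E.M.).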

Series [4] can be described thus: Microsomal stability, human liver microsomes. The series is classed as in vitro ADME. For orientation: Microsomes from liver hold many membrane-bound enzymes, among them those of drug oxidation.

As usually defined, the IC50 is the concentration that inhibits the measured activity by half. The share remaining is what is left of the initial amount, in per cent. Read a high share remaining as greater stability.

“And” between values parts separate entries of the source, which are not always exact repeats. Equal entries are not always repeated.

Chain of recombinant human CYP3A4 (P08684 whole entry): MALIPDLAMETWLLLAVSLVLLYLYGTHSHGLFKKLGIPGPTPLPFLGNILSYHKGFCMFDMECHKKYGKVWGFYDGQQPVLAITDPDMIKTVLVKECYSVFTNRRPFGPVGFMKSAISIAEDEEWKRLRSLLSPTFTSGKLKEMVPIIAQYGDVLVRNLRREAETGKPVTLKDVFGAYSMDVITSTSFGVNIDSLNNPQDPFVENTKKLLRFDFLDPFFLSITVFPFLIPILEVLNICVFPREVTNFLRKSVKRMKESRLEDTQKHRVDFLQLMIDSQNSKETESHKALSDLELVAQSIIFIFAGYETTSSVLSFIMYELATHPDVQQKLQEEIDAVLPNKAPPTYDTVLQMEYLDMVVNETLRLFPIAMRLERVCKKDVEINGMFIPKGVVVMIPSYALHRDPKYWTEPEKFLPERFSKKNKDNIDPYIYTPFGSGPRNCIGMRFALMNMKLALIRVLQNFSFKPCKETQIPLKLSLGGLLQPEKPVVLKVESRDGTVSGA

Consider `CC(C)Oc1cc(OCCCCCCCCn2ccnc2)ccc1NC(=N)c1ccccn1` [Compound 24c, N-(4-((8-(1H-imidazol-1-yl)octyl)oxy)-2-isopropoxyphenyl) picolinimidamide], for which the IC50 was 530 ± 50 nM in series [1]; 6800 ± 200 nM with J774 macrophages; 12000 ± 2000 nM in the series on HepG2 cells; 330 ± 10 nM in series [2]; 80 ± 9 nM at recombinant human CYP3A4. Also, the “Selectivity index (IC50 vs. mammalian cell line/IC50 vs. L. donovani)” value in the series with J774 macrophages (J774 macrophages vs. intracellular L. donovani) was 13; in the series on HepG2 cells (HepG2 cells vs. intracellular L. donovani), 23. The “CYP51 binding spectrum type” value in the series with L. donovani CYP51 was “typical Type II binding spectra”. Also, the “Reduction in liver parasitemia” value in series [3] (37.5 mg/kg/day × 5 p.o.) was 17 ± 5%; in series [3] (75 mg/kg/day × 5 p.o., mean ± S.E.M.) it was 33% and 33 ± 7%.

On to `N=C(Nc1ccc(OCCCCCCCCn2ccnc2)cc1)c1ccccn1` [Compound 9h, N-(4-((8-(1H-imidazol-1-yl)octyl)oxy)phenyl) picolinimidamide], for which the IC50 in series [1] was found to be 1000 nM; in the series with J774 macrophages, 11000 ± 1000 nM; in the series on HepG2 cells, 12000 ± 3000 nM; in series [2], 360 ± 30 nM; at recombinant human CYP3A4 it was 47 ± 3 nM. For the same compound, in the series with L. donovani CYP51, the “CYP51 binding spectrum type” value is “typical Type II binding spectra”. The same compound registered a share remaining at 1 h, 3 μM in series [4] (human, liver microsomes) of 100%. Also, the “Degradation by human liver microsomes (in words)” value in series [4] (over a period of one hour, substrate 3 μM) is on record as “not degraded”.

Consider `CCCCCCCCCCCCCCCCOP(=O)([O-])OCC[N+](C)(C)C` [Miltefosine, miltefosine, reference compound], for which the “Reduction of liver infection” value in series [3] (10 mg/kg/day × 5 p.o.) turned out to be 95 ± 2%.
